Source: ChEMBL document CHEMBL2407075, “Sulphonamido-quinoxalines: search for anticancer agent” (Eur J Med Chem, 2013)

Experiments:
Type in all cases: functional
[1] = tested on: SF-268; assay: Growth inhibition of human SF268 cells assessed as cell growth at 10^-5 M after 48 hrs by sulforhodamine B assay; conditions: SF-268, 48 h, read-out: Activity
[2] = tested on: MOLT-4; assay: Growth inhibition of human MOLT4 cells assessed as cell growth at 10^-4 M after 48 hrs by sulforhodamine B assay; conditions: MOLT-4, 48 h, read-out: Activity
[3] = tested on: T47D; assay: Growth inhibition of human T47D cells assessed as cell growth at 10^-6 M after 48 hrs by sulforhodamine B assay; conditions: read-out: Activity
[4] = tested on: SK-OV-3; assay: Growth inhibition of human SKOV3 cells assessed as cell growth at 10^-6 M after 48 hrs by sulforhodamine B assay; conditions: SK-OV-3, 48 h, read-out: Activity
[5] = tested on: SK-OV-3; assay: Growth inhibition of human SKOV3 cells assessed as cell growth at 10^-4 M after 48 hrs by sulforhodamine B assay; conditions: SK-OV-3, 48 h, read-out: Activity
[6] = tested on: SF-268; assay: Growth inhibition of human SF268 cells after 48 hrs by sulforhodamine B assay; conditions: SF-268, 48 h; for CC50: read-out: LC50 (the source's name)
In short: (§1)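 Adherent cells in RPMI 1640 with 5% FBS and 2 mM L-glutamine were plated at 5000–40,000 cells/well and grown 24 h. Five concentrations (0.01–100 µM, DMSO stock) were added for 48 h at 37 °C. Cells were fixed with cold TCA (10% final) and stained with SRB, read at 515 nm. GI50 came from log concentration–growth curves against time-zero and control plates.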

[7] = tested on: HOP-92; assay: Growth inhibition of human HOP92 cells assessed as cell growth at 10^-5 M after 48 hrs by sulforhodamine B assay; conditions: HOP-92, 48 h, read-out: Activity
In short: (§2)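 Five-dose screen at NCI. Cells in RPMI 1640 with 5% FBS and 2 mM L-glutamine, seeded at 5000–40,000 cells/well and grown 24 h at 37 °C, 5% CO2 before dosing, with time-zero plates TCA-fixed. Drug diluted from DMSO stock to 0.01, 0.1, 1, 10 and 100 µM final, 48 h. Cells fixed with cold TCA (10% final), stained with 0.4% SRB and read at 515 nm. Percent growth from Tz, control and test absorbances; GI50, TGI and LC50 from dose-response curves.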

[8] = tested on: RXF 393; assay: Growth inhibition of human RXF393 cells assessed as cell growth at 10^-4 M after 48 hrs by sulforhodamine B assay; conditions: RXF 393, 48 h, read-out: Activity
[9] = tested on: NCI-H322M; assay: Growth inhibition of human NCI-H322M cells assessed as cell growth at 10^-7 M after 48 hrs by sulforhodamine B assay; conditions: read-out: Activity
[10] = tested on: UACC-62; assay: Growth inhibition of human UACC62 cells after 48 hrs by sulforhodamine B assay; conditions: UACC-62, 48 h, read-out: LC50 (the source's name)
[11] = tested on: SR; assay: Growth inhibition of human SR cells assessed as cell growth at 10^-8 M after 48 hrs by sulforhodamine B assay; conditions: read-out: Activity
[12] = tested on: HOP-92; assay: Growth inhibition of human HOP92 cells assessed as cell growth at 10^-4 M after 48 hrs by sulforhodamine B assay; conditions: HOP-92, 48 h, read-out: Activity; in short: as §2
[13] = tested on: SF-539; assay: Growth inhibition of human SF539 cells after 48 hrs by sulforhodamine B assay; conditions: SF-539, 48 h; for CC50: read-out: LC50 (the source's name); in short: as §1
[14] = tested on: KM12; assay: Growth inhibition of human KM12 cells assessed as cell growth at 10^-4 M after 48 hrs by sulforhodamine B assay; conditions: KM12, 48 h, read-out: Activity
[15] = Growth inhibition of human EKVX cells assessed as cell growth at 10^-8 M after 48 hrs by sulforhodamine B assay; conditions: read-out: Activity; in short: as §2
[16] = tested on: COLO 205; assay: Growth inhibition of human COLO205 cells after 48 hrs by sulforhodamine B assay; conditions: COLO 205, 48 h, read-out: LC50 (the source's name); in short: as §1
[17] = Growth inhibition of human HCC2998 cells assessed as cell growth at 10^-6 M after 48 hrs by sulforhodamine B assay; conditions: HCC 2998, 48 h, read-out: Activity; in short: as §2
[18] = tested on: UACC-62; assay: Growth inhibition of human UACC62 cells assessed as cell growth at 10^-8 M after 48 hrs by sulforhodamine B assay; conditions: UACC-62, 48 h, read-out: Activity
[19] = Growth inhibition of human Hs 578T cells after 48 hrs by sulforhodamine B assay; conditions: for CC50: read-out: LC50 (the source's name); in short: as §1
[20] = Growth inhibition of human HCC2998 cells assessed as cell growth at 10^-5 M after 48 hrs by sulforhodamine B assay; conditions: HCC 2998, 48 h, read-out: Activity; in short: as §2
[21] = tested on: NCI-H23; assay: Growth inhibition of human NCI-H23 cells assessed as cell growth at 10^-5 M after 48 hrs by sulforhodamine B assay; conditions: NCI-H23, 48 h, read-out: Activity
[22] = tested on: SR; assay: Growth inhibition of human SR cells assessed as cell growth at 10^-6 M after 48 hrs by sulforhodamine B assay; conditions: read-out: Activity
[23] = tested on: OVCAR-4; assay: Growth inhibition of human OVCAR4 cells assessed as cell growth at 10^-7 M after 48 hrs by sulforhodamine B assay; conditions: OVCAR-4, 48 h, read-out: Activity
[24] = tested on: SF-539; assay: Growth inhibition of human SF539 cells assessed as cell growth at 10^-7 M after 48 hrs by sulforhodamine B assay; conditions: SF-539, 48 h, read-out: Activity
[25] = tested on: UO-31; assay: Growth inhibition of human UO31 cells assessed as cell growth at 10^-6 M after 48 hrs by sulforhodamine B assay; conditions: UO-31, 48 h, read-out: Activity
[26] = tested on: OVCAR-5; assay: Growth inhibition of human OVCAR5 cells assessed as cell growth at 10^-6 M after 48 hrs by sulforhodamine B assay; conditions: OVCAR-5, 48 h, read-out: Activity
[27] = tested on: A549; assay: Growth inhibition of human A549/ATCC cells assessed as cell growth at 10^-4 M after 48 hrs by sulforhodamine B assay; conditions: A549, 48 h, read-out: Activity
In short: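 Five-dose NCI-60 run (0.01, 0.1, 1, 10 and 100 µM, as 10-fold dilutions from a DMSO stock made at 400× the top final level). Cells were grown in RPMI 1640 with 5% FBS and 2 mM glutamine and plated for 24 h. They were then exposed for 48 h at 37 °C and 5% CO2. TCA fixation was followed by SRB staining with A515 read-out. Percent growth was taken relative to time-zero and control plates.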

[28] = tested on: OVCAR-3; assay: Growth inhibition of human OVCAR3 cells assessed as cell growth at 10^-6 M after 48 hrs by sulforhodamine B assay; conditions: OVCAR-3, 48 h, read-out: Activity
[29] = Growth inhibition of human NCI-ADR-RES cells assessed as cell growth at 10^-4 M after 48 hrs by sulforhodamine B assay; conditions: read-out: Activity
[30] = tested on: SF-268; assay: Growth inhibition of human SF268 cells assessed as cell growth at 10^-8 M after 48 hrs by sulforhodamine B assay; conditions: SF-268, 48 h, read-out: Activity
[31] = tested on: IGROV-1; assay: Growth inhibition of human IGROV1 cells after 48 hrs by sulforhodamine B assay; conditions: IGROV-1, 48 h; for CC50: read-out: LC50 (the source's name); in short: as §1
[32] = tested on: HCT-116; assay: Growth inhibition of human HCT116 cells after 48 hrs by sulforhodamine B assay; conditions: HCT-116, 48 h; for CC50: read-out: LC50 (the source's name); in short: as §2

SMILES	growth at 10 µM [1] [%]	growth at 100 µM [2] [%]	growth at 1 µM [3] [%]	growth at 1 µM [4] [%]	growth at 100 µM [5] [%]	TGI [6] [µM]	CC50 [6] [µM]	growth at 10 µM [7] [%]	growth at 100 µM [8] [%]	growth at 0.1 µM [9] [%]	CC50 [10] [µM]	growth at 0.01 µM [11] [%]	growth at 100 µM [12] [%]	TGI [13] [µM]	CC50 [13] [µM]	growth at 100 µM [14] [%]	growth at 0.01 µM [15] [%]	CC50 [16] [µM]	growth at 1 µM [17] [%]	growth at 0.01 µM [18] [%]	other results
O=S(=O)(Nc1ccc(Cl)cc1)c1ccc2nc(-c3ccccc3)c(-c3ccccc3)nc2c1	27	68	69	105	65	> 100	> 100	-13	51	98	> 100	92	32	> 100	> 100	71	97	> 100	102	95	TGI [19]: > 100 µM; CC50 [19]: > 100 µM; growth at 10 µM [20]: 2%; growth at 10 µM [21]: 4%; growth at 1 µM [22]: 81%; growth at 0.1 µM [23]: 90%; growth at 0.1 µM [24]: 96%; growth at 1 µM [25]: 90%; growth at 1 µM [26]: 90%; growth at 100 µM [27]: 73%; growth at 1 µM [28]: 94%; growth at 100 µM [29]: 69%; growth at 0.01 µM [30]: 94%; TGI [31]: > 100 µM; CC50 [31]: > 100 µM; TGI [32]: > 100 µM; CC50 [32]: > 100 µM
O=S(=O)(Nc1ccccn1)c1ccc2nc(-c3ccccc3)c(-c3ccccc3)nc2c1	27	48	54	98	37	> 100	> 100	-18	38	102	> 100	93	1	> 100	> 100	53	100	100	100	92	GI50 [19]: 1.56 µM; CC50 [19]: > 100 µM; growth at 10 µM [20]: -14%; growth at 10 µM [21]: 4%; growth at 1 µM [22]: 66%; growth at 0.1 µM [23]: 102%; growth at 0.1 µM [24]: 94%; growth at 1 µM [25]: 85%; growth at 1 µM [26]: 104%; growth at 100 µM [27]: 51%; growth at 1 µM [28]: 92%; growth at 100 µM [29]: 58%; growth at 0.01 µM [30]: 93%; TGI [31]: > 100 µM; CC50 [31]: > 100 µM; GI50 [32]: 2.17 µM; TGI [32]: > 100 µM; CC50 [32]: > 100 µM
